In ChEMBL document CHEMBL1135744, “Design, synthesis, and structure-activity relationship of 6-alkynylpyrimidines as potent adenosine kinase inhibitors” (J Med Chem, 2002):
Active and inactive are the calls of the source. No cut-off for these calls is given here.

Assays:
[1] = test system: IMR-32; experiment: Evaluated in vitro for the inhibition of Adenosine (ADO) phosphorylation in intact cells.; assay type: functional, cell-based; conditions: Homo sapiens
How it was run: (§1)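 IMR-32 human neuroblastoma cells were preincubated 10 min with compound (10^-11 to 10^-4 M), then given [U-14C]ADO (added as a 2 μM solution) for 20 min. Buffer was aspirated and cells were snap-frozen in liquid nitrogen, then thawed 20 min at room temperature. Supernatant was spotted on DE-81 disks, washed and counted by scintillation.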

[2] = target: Adenosine kinase (Rattus norvegicus, UniProt Q64640); experiment: Evaluated in vitro for inhibitory activity against Adenosine kinase (AK)
How it was run: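 Rat brain cytosol was the adenosine kinase source. The mix held 64 mM Tris-HCl pH 7.5, 0.2 mM MgCl2, 1 mM ATP and 0.2 μM [U-14C]ADO or [2-3H]ADO, incubated 15 min at 23 °C. Aliquots were spotted onto DE-81 anion-exchange disks, washed in 2 mM ammonium formate, rinsed and dried. Bound radioactivity was counted by scintillation.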

[3] = test system: IMR-32; experiment: Evaluated in vitro for the inhibition of Adenosine (ADO) phosphorylation in intact IMR-32 human neuroblastoma cells.; assay type: functional, cell-based; how it was run: as §1
[4] = organism: Rattus norvegicus; experiment: Nociceptive paw flinching in rats assessed 30 min following an intraplantar injection of 5% formalin into the right hind paw.; assay type: functional; conditions: 0.5 h
How it was run: (§2)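 Rats received an intraplantar injection of 5% formalin (50 μL) into the right hindpaw, and nociceptive flinching was scored 30 min afterward. Data are mean ± SEM, n = 6-8 per dose group.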

[5] = organism: Rattus norvegicus; experiment: Antihyperalgesic effect in the carrageenan induced thermal hyperalgesia model; assay type: functional
[6] = test system: Rattus norvegicus; experiment: Antihyperalgesic effect in the carrageenan induced thermal hyperalgesia model uM/Kg; assay type: functional, organism-based
[7] = test system: Rattus norvegicus; experiment: Nociceptive paw flinching in rats assessed 30 min following an intraplantar injection of 5% formalin into the right hind paw.; NA=not active uM/Kg; assay type: functional, organism-based; how it was run: as §2
[8] = test system: Rattus norvegicus; experiment: Nociceptive paw flinching in rats assessed 30 min following an intraplantar injection of 5% formalin into the right hind paw; NA=not active uM/Kg; assay type: functional, organism-based; how it was run: as §2

Adenosine kinase, sequence (Q64640 whole entry): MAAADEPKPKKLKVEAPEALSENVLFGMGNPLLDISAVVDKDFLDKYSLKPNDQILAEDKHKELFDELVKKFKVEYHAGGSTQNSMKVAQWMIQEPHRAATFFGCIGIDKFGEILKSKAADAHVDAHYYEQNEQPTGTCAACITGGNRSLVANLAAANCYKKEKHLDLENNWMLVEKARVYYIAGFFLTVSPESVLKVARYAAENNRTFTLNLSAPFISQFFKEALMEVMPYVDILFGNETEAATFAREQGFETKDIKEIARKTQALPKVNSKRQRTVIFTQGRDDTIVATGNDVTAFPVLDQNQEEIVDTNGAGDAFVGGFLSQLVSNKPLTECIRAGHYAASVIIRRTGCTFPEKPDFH

| Structure (SMILES) | IC50 [1] [nM] | IC50 [2] [nM] | IC50 [3] [nM] | also measured |
| --- | --- | --- | --- | --- |
| Nc1ncnc(C#Cc2ccc(N3CCOCC3)nc2)c1CCCc1ccccc1Cl | 188 | 2.5 | – | – |
| CN(c1cccc(Br)c1)c1c(N)ncnc1C#Cc1ccc(N2CCOCC2)nc1 | – | 28 | 280 | – |
| Nc1ncnc(C#Cc2ccc(N3CCOCC3)nc2)c1CCCCc1ccccc1 | > 1000 | 45 | – | – |
| CN(Cc1ccc(Cl)cc1)c1c(N)ncnc1C#Cc1ccc(N2CCOCC2)nc1 | 360 | 106 | – | – |
| CN(Cc1cccc(Br)c1)c1c(N)ncnc1C#Cc1ccc(N2CCOCC2)nc1 | 725 | 5 | – | – |
| CN(Cc1ccc2ccccc2c1)c1c(N)ncnc1C#Cc1ccc(N2CCOCC2)nc1 | – | 246 | 388 | – |
| CN(Cc1ccc(Br)cc1)c1c(N)ncnc1C#Cc1ccc(N2CCOCC2)nc1 | 515 | 90 | – | – |
| Nc1ncnc(C#Cc2ccc(N3CCOCC3)nc2)c1CN1CCc2ccccc2C1 | – | 40 | 1000 | – |
| Nc1ncnc(C#Cc2ccc(N3CCOCC3)nc2)c1Cc1ccccc1 | – | 40 | 700 | ED50 [4]: 30 µmol/kg |
| COc1ccc(CCCc2c(N)ncnc2C#Cc2ccc(N3CCOCC3)nc2)cc1 | – | 3.5 | 198 | ED50 [5]: > 30 µmol/kg; ED50 [4]: 20 µmol/kg |
| CN(Cc1ccccc1Cl)Cc1c(N)ncnc1C#Cc1ccc(N2CCOCC2)nc1 | – | 5 | 146 | ED50 [5]: > 30 µmol/kg; ED50 [4]: 30 µmol/kg |
| Nc1ncnc(C#Cc2ccc(N3CCOCC3)nc2)c1CCc1ccccc1 | 220 | 4.5 | – | – |
| CN(Cc1cccc(Cl)c1)c1c(N)ncnc1C#Cc1ccc(N2CCOCC2)nc1 | 225 | 22 | – | NA [6]: inactive; NA [7]: inactive |
| CN(Cc1ccccc1)Cc1c(N)ncnc1C#Cc1ccc(N2CCOCC2)nc1 | – | 2 | 118 | ED50 [5]: 5 µmol/kg; NA [7]: inactive |
| Nc1ncnc(C#Cc2ccc(N3CCOCC3)nc2)c1Cc1cccc(Br)c1 | – | 22 | 1000 | – |
| Nc1cc(C#Cc2ccc(N3CCOCC3)nc2)ncn1 | – | 120 | > 1000 | – |
| Nc1ncnc(C#Cc2ccc(N3CCOCC3)nc2)c1CCCc1ccc(Br)cc1 | 565 | 2 | – | – |
| Nc1ncnc(C#Cc2ccc(N3CCOCC3)nc2)c1CCCc1cccnc1 | – | 4 | 94 | NA [7]: inactive |
| CN(Cc1ccccc1C(F)(F)F)c1c(N)ncnc1C#Cc1ccc(N2CCOCC2)nc1 | 276 | 40 | – | – |
| Nc1ncnc(C#Cc2ccc(N3CCOCC3)nc2)c1CCCc1ccccc1 | – | 2.5 | 70 | ED50 [5]: > 30 µmol/kg; ED50 [4]: 8 µmol/kg |
| Cc1ccccc1CN(C)c1c(N)ncnc1C#Cc1ccc(N2CCOCC2)nc1 | – | 6 | 94 | NA [6]: inactive; NA [8]: inactive |
| Nc1ncnc(C#Cc2ccc(N3CCOCC3)nc2)c1CCCc1ccncc1 | – | 4 | 46 | ED50 [5]: 46 µmol/kg; NA [7]: inactive |
| CN(Cc1ccccc1Cl)c1c(N)ncnc1C#Cc1ccc(N2CCOCC2)nc1 | – | 15 | 100 | ED50 [5]: 3 µmol/kg; ED50 [4]: 10 µmol/kg |
| Nc1ncnc(C#Cc2ccc(N3CCOCC3)nc2)c1CCCc1cccc(Br)c1 | 580 | 3.5 | – | – |
| CN(Cc1ccc(Cl)c(Cl)c1)c1c(N)ncnc1C#Cc1ccc(N2CCOCC2)nc1 | 345 | 200 | – | – |
| CN(Cc1ccccc1)c1c(N)ncnc1C#Cc1ccc(N2CCOCC2)nc1 | – | 30 | 124 | ED50 [5]: 10 µmol/kg; ED50 [4]: 10 µmol/kg |
